According to ChEMBL document CHEMBL1134070, “Ring-Constrained (N)-methanocarba nucleosides as adenosine receptor agonists: independent 5'-uronamide and 2'-deoxy modifications” (Bioorg Med Chem Lett, 2001):

Tests used:
Adenosine receptor A2a [1] = molecular target: T1, Adenosine receptor A2a (Rattus norvegicus, UniProt P30543); assay: Ability to displace specific radioligand [3H]-CGS- 21680 binding at A2A receptors (rA2A) in rat brain membrane; format: cell membranes
How it was run: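 Rat striatal membranes; competition against specific [3H]CGS 21680 binding at A2A receptors.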

Adenosine receptor A1 [2] = molecular target: T2, Adenosine receptor A1 (Rattus norvegicus, UniProt P25099); assay: Ability to displace specific radioligand [3H]R-PIA binding at Adenosine A1 receptor in rat brain membrane; format: cell membranes
T2 sequence (P25099 whole entry): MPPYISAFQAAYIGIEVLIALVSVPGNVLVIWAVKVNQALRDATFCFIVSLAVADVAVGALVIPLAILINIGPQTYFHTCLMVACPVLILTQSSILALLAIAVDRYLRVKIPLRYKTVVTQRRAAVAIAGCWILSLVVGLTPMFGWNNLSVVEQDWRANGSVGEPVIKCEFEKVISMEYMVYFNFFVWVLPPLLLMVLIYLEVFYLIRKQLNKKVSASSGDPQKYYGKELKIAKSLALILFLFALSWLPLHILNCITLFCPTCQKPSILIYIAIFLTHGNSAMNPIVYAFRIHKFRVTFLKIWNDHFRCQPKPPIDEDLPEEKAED
How it was run: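 Rat brain membranes; competition against specific [3H]R-PIA binding at A1 receptors.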

Adenosine receptor A3 [3] = molecular target: T3, Adenosine receptor A3 (Homo sapiens, UniProt P0DMS8); assay: Ability to displace specific radioligand [125I]AB-MECA binding at human Adenosine A3 receptor expressed in CHO cells; format: cell-based
T3 sequence (P0DMS8 whole entry): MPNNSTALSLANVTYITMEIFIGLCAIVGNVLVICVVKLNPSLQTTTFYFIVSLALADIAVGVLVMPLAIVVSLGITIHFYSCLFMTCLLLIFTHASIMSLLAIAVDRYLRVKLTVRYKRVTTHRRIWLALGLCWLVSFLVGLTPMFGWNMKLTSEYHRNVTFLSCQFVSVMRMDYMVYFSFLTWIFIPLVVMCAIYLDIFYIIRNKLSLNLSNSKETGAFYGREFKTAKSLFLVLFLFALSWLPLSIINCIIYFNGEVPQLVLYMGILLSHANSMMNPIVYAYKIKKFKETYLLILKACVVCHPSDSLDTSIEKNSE

Adenosine receptor A3 [4] = molecular target: T3, Adenosine receptor A3; assay: Agonist efficacy as effective concentration to stimulate binding of [35S]GTP-gamma-S, by activation of human A3AR receptor; format: functional
[5] = molecular target: Adenosine receptor A2a (Rattus norvegicus) (UniProt P30543); assay: Displacement of [3H]-CGS- 21680 from Adenosine A2A receptor in rat striatal membranes at 10 uM; format: cell membranes; settings: Membrane
How it was run: (§1)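 Rat striatal membranes; percent displacement of specific [3H]CGS 21680 binding at A2A receptors measured at a single 10 μM test concentration.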

[6] = molecular target: T4, Adenosine receptor A1 (Homo sapiens) (UniProt P30542); assay: Efficacy to stimulate binding of [35S]GTP-gamma-S, at human Adenosine A1 receptor; format: functional
T4 sequence (whole entry): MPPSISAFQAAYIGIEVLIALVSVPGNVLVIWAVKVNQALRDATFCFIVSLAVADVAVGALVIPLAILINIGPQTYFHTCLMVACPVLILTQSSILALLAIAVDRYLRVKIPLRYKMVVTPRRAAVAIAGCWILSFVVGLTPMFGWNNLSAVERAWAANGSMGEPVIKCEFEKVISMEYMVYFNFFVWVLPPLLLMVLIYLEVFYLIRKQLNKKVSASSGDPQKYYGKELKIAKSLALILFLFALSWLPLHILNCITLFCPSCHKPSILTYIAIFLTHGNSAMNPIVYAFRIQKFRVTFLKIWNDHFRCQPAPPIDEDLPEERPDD
How it was run: (§2)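 Functional agonist assay: stimulation of [35S]GTP-γ-S binding following activation of the human A1 receptor. EC50 and percent efficacy reported as mean±value.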

[7] = molecular target: Adenosine receptor A2a (Rattus norvegicus) (UniProt P30543); assay: Displacement of [3H]-CGS- 21680 from A2A receptors (rA2A) in rat striatal membranes at 100 uM; format: cell membranes; settings: Membrane
How it was run: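 Rat striatal membranes; percent displacement of specific [3H]CGS 21680 binding at A2A receptors measured at a single 100 μM test concentration.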

Adenosine receptor A1 [8] = molecular target: T5, Adenosine receptor A1 (Homo sapiens, UniProt P30542); assay: Agonist efficacy as effective concentration to stimulate binding of [35S]GTP-gamma-S, at human Adenosine A1 receptor; format: functional; how it was run: as §2
T5 sequence (P30542 whole entry): T4 sequence (whole entry)

Adenosine receptor A2a [9] = molecular target: T1, Adenosine receptor A2a; assay: Displacement of [3H]-CGS- 21680 from Adenosine A2A receptor in rat brain membrane; format: cell membranes
[10] = molecular target: Adenosine receptor A2a (Rattus norvegicus) (UniProt P30543); assay: Displacement of [3H]-CGS- 21680 from A2A receptors (rA2A) in rat striatal membranes at 10 uM; format: cell membranes; settings: Membrane; how it was run: as §1
Adenosine receptor A1 [11] = molecular target: T5, Adenosine receptor A1; assay: Agonist efficacy as effective concentration to stimulate binding of [35S]GTP-gamma-S, at human A1 adenosine receptor; format: functional
How it was run: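 Functional agonist assay measuring agonist-stimulated [35S]GTP-γ-S binding through activation of the human A1AR. Potency was reported as EC50 together with percent efficacy, each as mean ± error.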

Chain of Adenosine receptor A2a (Rattus norvegicus) (P30543 whole entry): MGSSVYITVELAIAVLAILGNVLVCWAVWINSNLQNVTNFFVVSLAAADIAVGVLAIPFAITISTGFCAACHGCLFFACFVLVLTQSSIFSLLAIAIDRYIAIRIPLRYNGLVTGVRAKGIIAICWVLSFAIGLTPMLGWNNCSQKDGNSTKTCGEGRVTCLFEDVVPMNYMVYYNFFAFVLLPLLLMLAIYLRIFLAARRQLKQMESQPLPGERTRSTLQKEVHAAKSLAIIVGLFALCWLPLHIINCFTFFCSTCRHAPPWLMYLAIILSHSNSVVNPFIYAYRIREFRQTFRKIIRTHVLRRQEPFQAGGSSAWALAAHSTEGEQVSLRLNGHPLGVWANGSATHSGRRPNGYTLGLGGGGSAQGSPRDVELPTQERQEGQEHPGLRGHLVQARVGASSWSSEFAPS
T1 sequence (P30543 whole entry): as above

Structure (SMILES) | Ki (Adenosine receptor A2a [1]) [nM] | Ki (Adenosine receptor A1 [2]) [nM] | Ki (Adenosine receptor A3 [3]) [nM] | further results
CNC(=O)[C@@]12C[C@@H]1[C@@H](n1cnc3c(NCc4cccc(I)c4)nc(Cl)nc31)[C@H](O)[C@@H]2O | 1660 | 83.9 |  | 
OC[C@@]12C[C@@H]1[C@@H](n1cnc3c(NCc4cccc(I)c4)nc(Cl)nc31)C[C@@H]2O | 25400 | 8730 | 912 | 
CNC(=O)[C@@]12C[C@@H]1[C@@H](n1cnc3c(NCc4cccc(I)c4)ncnc31)[C@H](O)[C@@H]2O | 548 | 52.7 | 2.39 | EC50 (Adenosine receptor A3 [4]): 6.8 nM
CNc1ncnc2c1ncn2[C@H]1[C@H](O)[C@H](O)[C@]2(CO)C[C@H]12 |  |  |  | Displacement [5]: < 10%
OC[C@@]12C[C@@H]1[C@@H](n1cnc3c(NC4CCCC4)nc(Cl)nc31)C[C@@H]2O |  |  |  | Efficacy [6]: 40%; Displacement [7]: 45%; EC50 (Adenosine receptor A1 [8]): 2280 nM
CCNC(=O)[C@@]12C[C@@H]1[C@@H](n1cnc3c(N)ncnc31)[C@H](O)[C@@H]2O |  |  |  | Ki (Adenosine receptor A2a [9]): 100 nM
CNc1nc(Cl)nc2c1ncn2[C@H]1[C@H](O)[C@H](O)[C@]2(CO)C[C@H]12 |  | 884 | 22.5 | Displacement [5]: < 10%
Nc1nc(Cl)nc2c1ncn2[C@H]1[C@H](O)[C@H](O)[C@]2(CO)C[C@H]12 |  | 273 | 84.7 | 
CNC(=O)[C@@]12C[C@@H]1[C@@H](n1cnc3c(NC)nc(Cl)nc31)[C@H](O)[C@@H]2O |  | 805 | 6.19 | Displacement [10]: < 10%; EC50 (Adenosine receptor A3 [4]): 25.5 nM
OC[C@@]12C[C@@H]1[C@@H](n1cnc3c(NC4CCCC4)ncnc31)C[C@@H]2O |  | 5110 | 2880 | Efficacy [6]: 30%; Displacement [7]: 15%; EC50 (Adenosine receptor A1 [11]): 2890 nM
